Results from ChEMBL document CHEMBL4715736, “Identification of anticancer agents based on the thieno[2,3-b]pyridine and 1H-pyrazole molecular scaffolds” (2016).

Assays:
Type in all cases: functional
HL-60(TB) [1] = assay: Growth inhibition of human HL-60(TB) cells assessed as cell growth at 0.01 uM incubated for 48 hrs by sulforhodamine B assay relative to control; settings: read-out: Activity
Procedure, shortened: (§1)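 Screened by the NCI Developmental Therapeutics Program on its panel of 60 human tumour cell lines. Compounds were first tested at a single 10 µM dose, and compounds active there went to dose-response curves. Growth is expressed relative to untreated control (100%). GI50 (50% of maximal proliferation inhibition) and TGI (total growth inhibition) were derived from the dose-response data.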

K562 = assay: Growth inhibition of human K562 cells assessed as cell growth at 100 uM incubated for 48 hrs by sulforhodamine B assay relative to control; settings: read-out: Activity
HL-60(TB) [2] = assay: Growth inhibition of human HL-60(TB) cells assessed as cell growth at 100 uM incubated for 48 hrs by sulforhodamine B assay relative to control; settings: read-out: Activity; procedure, shortened: as §1
HL-60(TB) [3] = assay: Growth inhibition of human HL-60(TB) cells assessed as cell growth at 1 uM incubated for 48 hrs by sulforhodamine B assay relative to control; settings: read-out: Activity; procedure, shortened: as §1
HL-60(TB) [4] = assay: Growth inhibition of human HL-60(TB) cells assessed as cell growth at 0.1 uM incubated for 48 hrs by sulforhodamine B assay relative to control; settings: read-out: Activity; procedure, shortened: as §1
HL-60(TB) [5] = assay: Growth inhibition of human HL-60(TB) cells incubated for 48 hrs by sulforhodamine B assay; procedure, shortened: as §1
EKVX [6] = assay: Growth inhibition of human EKVX cells assessed as cell growth at 10 uM incubated for 48 hrs by sulforhodamine B assay relative to control; settings: read-out: Activity
EKVX [7] = assay: Growth inhibition of human EKVX cells assessed as cell growth at 0.1 uM incubated for 48 hrs by sulforhodamine B assay relative to control; settings: read-out: Activity
EKVX [8] = assay: Growth inhibition of human EKVX cells incubated for 48 hrs by sulforhodamine B assay
EKVX [9] = assay: Growth inhibition of human EKVX cells assessed as cell growth at 100 uM incubated for 48 hrs by sulforhodamine B assay relative to control; settings: read-out: Activity
EKVX [10] = assay: Growth inhibition of human EKVX cells assessed as cell growth at 1 uM incubated for 48 hrs by sulforhodamine B assay relative to control; settings: read-out: Activity
EKVX [11] = assay: Growth inhibition of human EKVX cells assessed as cell growth at 0.01 uM incubated for 48 hrs by sulforhodamine B assay relative to control; settings: read-out: Activity

Row | SMILES | growth at 0.01 µM (HL-60(TB) [1]) | growth at 100 µM (K562) | growth at 100 µM (HL-60(TB) [2]) | growth at 1 µM (HL-60(TB) [3]) | growth at 0.1 µM (HL-60(TB) [4]) | GI50 (HL-60(TB) [5]) | LC50 (HL-60(TB) [5]) | TGI (HL-60(TB) [5]) | further results
1 | CCc1ccccc1NC(=O)c1sc2nc3c(cc2c1N)C(=O)CCC3 | 101% | 13% | -5% | 6% | 87% | 0.304 µM | > 100 µM | 42 µM | –
2 | CCc1cccc(C)c1NC(=O)c1sc2nc3c(cc2c1N)C(=O)CCC3 | 96% | -52% | -52% | 2% | 96% | 0.319 µM | ≥ 100 µM | ≥ 100 µM | –
3 | COc1ccc(S(=O)(=O)n2ccc(-c3ccc4c(c3)CCC(C)(C)O4)n2)cc1 | – | – | – | – | – | – | – | – | growth at 10 µM (EKVX [6]): 51.6%
4 | Cc1cc(C)c(NC(=O)c2sc3nc4c(cc3c2N)CN(Cc2ccccc2)CC4)c(C)c1 | – | 13% | – | – | – | – | – | – | –
5 | Cc1cccc(NC(=O)c2sc3nc4c(cc3c2N)C(=O)CCC4)c1 | – | 17% | – | – | – | – | – | – | –
6 | Nc1c(C(=O)Nc2ccccc2)sc2nc3c(cc12)CN(Cc1ccccc1)CC3 | – | 12% | – | – | – | – | – | – | –
7 | COc1cccc(NC(=O)c2sc3nc4c(cc3c2N)CN(Cc2ccccc2)CC4)c1 | – | 8% | – | – | – | – | – | – | –
8 | Cc1ccc(NC(=O)c2sc3nc4c(cc3c2N)C(=O)CCC4)cc1C | 99% | -4% | -33% | 6% | 105% | 0.36 µM | > 100 µM | 1.72 µM | –
9 | CN1CCc2nc3sc(C(N)=O)c(N)c3c(-c3cccs3)c2C1 | 110% | 2% | -19% | 95% | 104% | 2.5 µM | > 100 µM | 6.97 µM | growth at 0.1 µM (EKVX [7]): 92%; GI50 (EKVX [8]): 3.54 µM; TGI (EKVX [8]): > 100 µM; CC50 (EKVX [8]; read-out: LC50 (the source's name)): > 100 µM; growth at 100 µM (EKVX [9]): 5%; growth at 10 µM (EKVX [6]): 17%; growth at 1 µM (EKVX [10]): 91%; growth at 0.01 µM (EKVX [11]): 100%
